Assay results reported in ChEMBL document CHEMBL1132324, “Structure-activity relationships in 1,4-benzodioxan-related compounds. 6. Role of the dioxane unit on selectivity for alpha(1)-adrenoreceptor subtypes” (J Med Chem, 1999).

Columns and labels:
[1] = biological target: T1, Alpha-1A adrenergic receptor (Rattus norvegicus) (UniProt P43140); experiment: Antagonist affinity was expressed as apparent pKb at alpha-1 adrenoceptors on isolated rat prostatic vas deferens (Alpha-1A adrenergic receptor).; type: functional, tissue-based
T1 sequence (whole entry): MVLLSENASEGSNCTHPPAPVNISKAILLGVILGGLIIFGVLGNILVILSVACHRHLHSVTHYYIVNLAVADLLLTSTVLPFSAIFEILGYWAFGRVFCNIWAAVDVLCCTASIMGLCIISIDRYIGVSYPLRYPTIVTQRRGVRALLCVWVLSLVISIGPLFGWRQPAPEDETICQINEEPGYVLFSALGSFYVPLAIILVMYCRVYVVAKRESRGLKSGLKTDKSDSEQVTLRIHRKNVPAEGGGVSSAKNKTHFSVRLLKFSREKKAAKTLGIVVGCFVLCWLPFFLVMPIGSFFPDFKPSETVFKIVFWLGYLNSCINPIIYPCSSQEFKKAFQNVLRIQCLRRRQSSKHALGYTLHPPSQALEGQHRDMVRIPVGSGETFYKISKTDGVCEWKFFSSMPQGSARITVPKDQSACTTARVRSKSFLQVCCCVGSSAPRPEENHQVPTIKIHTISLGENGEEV
Summary of the method: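 Rat prostatic vas deferens in Tyrode with 0.1 μM cocaine. Equilibrated 60 min, primed twice with 10 μM noradrenaline, then a control cumulative (–)-noradrenaline curve recorded isometrically. Antagonist equilibrated 30 min before a repeat curve. Apparent pKb = log(DR−1) − log[B], with DR as the ratio of agonist EC50 with/without antagonist. 2–3 antagonist concentrations, each tested four times.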

[2] = biological target: Adrenergic receptor alpha-2 (Rattus norvegicus) (UniProt P22086+P19328+P22909); experiment: The binding affinity was evaluated on alpha-2 adrenergic receptor expressed in rat cortex by using [3H]rauwolscine as radioligand.
Summary of the method: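 Male Sprague-Dawley rat cerebral cortex membranes, washed in Tris-HCl pH 7.4 and held in buffer with 10 μM pargiline and 0.1% ascorbic acid. Incubated 30 min at 25 °C with 0.5-1.5 nM [3H]rauwolscine; nonspecific binding with 10 μM phentolamine. Filtration, scintillation counting. Ki from Cheng-Prusoff; 2-3 experiments in triplicate.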

[3] = test system: Alpha-1B adrenergic receptor (Cavia porcellus); experiment: Antagonist affinity was expressed as apparent pKb at alpha-1B adrenergic receptor on isolated Guinea pig spleen (Alpha-1B adrenergic receptor)
[4] = biological target: T2, Alpha-1D adrenergic receptor (Homo sapiens) (UniProt P25100); experiment: The binding affinity was evaluated on cloned human alpha-1D adrenergic receptor expressed in chinese hamster ovary(CHO) cells by using [3H]prazosin as radioligand.; type: cell-based
T2 sequence (whole entry): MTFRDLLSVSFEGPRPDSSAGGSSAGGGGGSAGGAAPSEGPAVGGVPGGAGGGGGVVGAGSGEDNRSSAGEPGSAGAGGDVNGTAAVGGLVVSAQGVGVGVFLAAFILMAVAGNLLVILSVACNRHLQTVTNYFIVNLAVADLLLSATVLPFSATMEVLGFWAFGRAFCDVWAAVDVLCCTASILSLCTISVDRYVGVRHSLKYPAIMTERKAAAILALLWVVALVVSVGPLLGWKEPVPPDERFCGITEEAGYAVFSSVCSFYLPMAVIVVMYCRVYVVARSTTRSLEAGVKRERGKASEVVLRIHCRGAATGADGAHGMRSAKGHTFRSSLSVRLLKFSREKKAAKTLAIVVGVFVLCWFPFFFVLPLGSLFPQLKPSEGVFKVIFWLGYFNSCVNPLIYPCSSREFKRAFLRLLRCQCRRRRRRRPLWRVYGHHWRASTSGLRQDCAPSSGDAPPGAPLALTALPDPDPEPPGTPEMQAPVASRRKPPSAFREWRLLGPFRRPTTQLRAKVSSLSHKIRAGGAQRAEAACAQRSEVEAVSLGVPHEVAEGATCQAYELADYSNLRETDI
Summary of the method: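 Membranes (30 μg protein) from CHO cells stably expressing each human α1 subtype, in 50 mM Tris-HCl pH 7.4. Incubated with 0.1–0.4 nM [3H]prazosin for 30 min at 25 °C, competitor 1 pM–10 μM. Nonspecific binding with 10 μM phentolamine. Ki by Cheng-Prusoff. 2–3 experiments in triplicate.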

Q: Which pKb [1] does the source give for `COc1cccc(OC)c1OCCNCC1C(=O)c2ccccc2OC1c1ccccc1` (centres undefined) here?
A: 7.88

Q: And the pKi [2]?
A: < 6

Q: And the pKb [3]?
A: 6.05

Q: What about the pKi [4] of the same compound?
A: 7.93
